Reference: paper PMC3773219 (Biochemistry, 2013)
Each block holds one molecule with its values, some of them ahead of it.

Assays:
[1] = target: T1, MKK6 (Homo sapiens, UniProt P52564, S207E/T211E); experiment: Kinase assay by HPLC, MKK6; format: biochemical; details: peptide as MKK6 substrate
T1 sequence (P52564 1-334 S207E/T211E): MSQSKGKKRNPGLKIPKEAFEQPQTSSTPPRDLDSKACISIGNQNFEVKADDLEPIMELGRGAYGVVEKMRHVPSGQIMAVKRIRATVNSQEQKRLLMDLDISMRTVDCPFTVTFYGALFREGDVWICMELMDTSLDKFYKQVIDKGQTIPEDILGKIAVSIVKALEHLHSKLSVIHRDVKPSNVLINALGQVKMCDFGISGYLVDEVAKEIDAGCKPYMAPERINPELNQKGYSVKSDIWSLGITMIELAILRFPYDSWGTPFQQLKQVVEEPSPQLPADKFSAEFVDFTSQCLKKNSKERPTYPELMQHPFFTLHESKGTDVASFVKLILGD

[2] = target: Pim1 (Homo sapiens, UniProt P11309); experiment: Enzyme coupled kinase assay, Pim1; format: biochemical; details: for reduction of Pim1 activity: relative to consensus peptide 2 (kcat/KM)
How it was run: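 His6-tagged human Pim1 was expressed in E. coli and purified on Ni-NTA. It was treated with alkaline phosphatase, and phospho and non-phospho forms were separated on Q-Sepharose. The coupled PK/LDH assay ran at room temperature with 20 mM MgCl2, 100 mM Tris pH 7.4, 1 mM ATP, 1 mM PEP, 0.2 mM NADH and 0–2400 μM peptide or PTP-PEST catalytic domain (aa 5–300). It was started with 40–1200 nM Pim1, read at A340, and initial rates were fitted for kcat, KM and/or kcat/KM.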

[3] = system: native Csk; details: cited from earlier work
[4] = system: protein kinases; details: cited from earlier work
[5] = target: GST-Csk (Homo sapiens, UniProt P41240); experiment: Enzyme coupled kinase assay, GST-Csk; format: biochemical; details: kcat/KM with GST-Csk relative to peptide 16
How it was run: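 GST-tagged wild-type human Csk was expressed in E. coli DH5α and purified on glutathione-Sepharose. The pyruvate kinase/lactate dehydrogenase coupled assay ran at room temperature in 100 mM Tris pH 7.4 with 5 mM MnCl2, 5 mM NaCl, 5 mM KCl, 10 mM DTT, 1 mM ATP, 1 mM PEP, 0.2 mM NADH and 0–2400 μM peptide. It was started with 1–3 μM GST-Csk and A340 followed continuously. Initial rates (<2 min) were fitted to Michaelis-Menten or V = kcat[E][S]/KM.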

Sequence of Pim1 (P11309 whole entry, the tested form may be a part): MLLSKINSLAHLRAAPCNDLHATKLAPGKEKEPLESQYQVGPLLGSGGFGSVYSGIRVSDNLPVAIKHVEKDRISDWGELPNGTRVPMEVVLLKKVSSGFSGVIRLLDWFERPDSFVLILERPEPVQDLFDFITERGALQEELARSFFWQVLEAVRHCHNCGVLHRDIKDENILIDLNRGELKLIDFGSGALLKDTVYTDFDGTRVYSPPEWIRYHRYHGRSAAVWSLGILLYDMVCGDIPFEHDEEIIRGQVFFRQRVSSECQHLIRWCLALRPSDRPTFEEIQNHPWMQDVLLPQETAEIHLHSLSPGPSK

Molecule: Ac-KKKKEEIYFFF-NH2 [Peptide 16, reference compound]
- kcat/KM ([3]; native Csk, previously reported): 6050 M⁻¹ s⁻¹

Molecule: Nc1ncnc2c1ncn2[C@@H]1O[C@H](COP(=O)(O)OP(=O)(O)OP(O)(O)=S)[C@@H](O)[C@H]1O [[γ-S]ATP, adenosine 5′-O-(3-thio)triphosphate]
- decrease of catalytic activity of kinases on substitution of [γ-S]ATP for ATP [4]: 15–30 fold

Molecule: AYAHPTGMYY [Peptide 5]
- effect of substitution on Pim1 activity ([2]; relative to consensus peptide 2): abolished the Pim1 activity

Molecule: Lck: Csk protein substrate
- kcat/KM of Csk protein substrates ([3]; protein substrates of Csk): 200000 M⁻¹ s⁻¹

B1: PTP-PEST: non-receptor protein tyrosine phosphatase; recombinant catalytic domain of human PTP-PEST (amino acids 5–300) (protein, UniProt Q05209 5-300, looked up, fragment)
chain: EILRKFIQRVQAMKSPDHNGEDNFARDFMRLRRLSTKYRTEKIYPTATGEKEENVKKNRYKDILPFDHSRVKLTLKTPSQDSDYINANFIKGVYGPKAYVATQGPLANTVIDFWRMIWEYNVVIIVMACREFEMGRKKCERYWPLYGEDPITFAPFKISCEDEQARTDYFIRTLLLEFQNESRRLYQFHYVNWPDHDVPSSFDSILDMISLMRKYQEHEDVPICIHCSAGCGRTGAICAIDYTWNLLKAGKIPEEFNVFNLIQEMRTQRHSAVQTKEQYELVHRAIAQLFEKQLQL
modifications: catalytic domain GST tag
- kcat/KM ([2]; recombinant PTP-PEST protein as Pim1 substrate, enzyme-coupled assay): 34000 M⁻¹ s⁻¹

The next lines start with the values.

- Km [1]: > 500 µM
Molecule: Ac-RRRYEILPTWNVY-NH2 [Peptide 13]

- reduction of Pim1 activity [2]: 62 fold
Molecule: RYRHPTPMYY [Peptide 7]

- more active than the previous consensus peptide (16) [5]: 11 fold
Molecule: Ac-DDEPIYAELADIT-NH2 [Peptide 23]

- reduction of Pim1 activity [2]: 620 fold
Molecule: RYRDPTGMYY [Peptide 6]
